pIC50: −log10 of the molar value.
Assays:
[1] = target: T1, Sterol O-acyltransferase 1 (Rattus norvegicus) (UniProt O70536); test: In vitro acyl coenzyme A:cholesterol acyltransferase (ACAT) activity in rat liver microsome at a concentration of 10 micro g/mL; assay type: microsomes
T1 sequence (whole entry): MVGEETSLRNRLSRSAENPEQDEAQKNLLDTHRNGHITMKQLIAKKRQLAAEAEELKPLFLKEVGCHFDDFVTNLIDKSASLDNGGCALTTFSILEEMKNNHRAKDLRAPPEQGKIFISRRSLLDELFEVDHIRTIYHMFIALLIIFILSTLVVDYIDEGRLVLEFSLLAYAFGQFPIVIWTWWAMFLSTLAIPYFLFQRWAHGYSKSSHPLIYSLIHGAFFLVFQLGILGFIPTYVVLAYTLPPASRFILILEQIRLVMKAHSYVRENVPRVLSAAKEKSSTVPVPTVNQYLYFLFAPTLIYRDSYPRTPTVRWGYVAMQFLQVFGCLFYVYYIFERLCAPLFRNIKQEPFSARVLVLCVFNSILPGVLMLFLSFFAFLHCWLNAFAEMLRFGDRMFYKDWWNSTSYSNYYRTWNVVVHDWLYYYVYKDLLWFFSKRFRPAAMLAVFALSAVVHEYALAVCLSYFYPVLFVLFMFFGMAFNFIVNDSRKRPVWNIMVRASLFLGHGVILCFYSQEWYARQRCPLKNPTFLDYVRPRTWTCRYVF
Outline: (§1)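 Enzyme source was hepatic microsomes from cholesterol-fed rats, 60 μg microsomal protein per reaction, with 90 μM radiolabeled oleoyl-CoA. Cholesterol ester formed was separated by TLC and quantified by scintillation counting. Compounds were tested at a single fixed concentration of 1 or 10 μg/mL, and results were given as percent inhibition of enzyme activity.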

[2] = target: T1, Sterol O-acyltransferase 1 (Rattus norvegicus); test: Tested in vitro for acyl coenzyme A:cholesterol acyltransferase (ACAT) activity in rat liver microsome at a concentration of 1 micro g/mL; assay type: microsomes; outline: as §1
[3] = target: T2, Sterol O-acyltransferase 1 (Rattus norvegicus, UniProt O70536); test: Inhibition of acyl coenzyme A:cholesterol acyltransferase (ACAT) activity in rat liver microsome; assay type: microsomes
T2 sequence (O70536 whole entry): T1 sequence (whole entry)
Outline: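 The assay used rat hepatic microsomes from cholesterol-fed animals (60 μg protein) and 90 μM radiolabeled oleoyl-CoA. Cholesterol ester product was resolved by TLC and counted by scintillation. IC50 was the concentration inhibiting 50% of enzyme activity.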

[4] = test system: Rattus norvegicus; test: Tested in vivo for anti-hypercholesterolaemic activity in male Sprague-Dawley rat.; assay type: functional
Outline: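 Compound was given at 0.03% w/w in the diet (about 30 mg/kg/day). Basal-diet rats (n = 4) gave a baseline that was subtracted. Plasma cholesterol was measured enzymatically, and the result was expressed as percent change versus undosed controls.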

Work on `CCOC(CSc1nc(-c2ccccn2)c(-c2ccccn2)[nH]1)OCC` yielded an inhibition [1] of 15%.

For `Cc1cccc(-c2nc(SC[C@H]3C[C@@](C)(O)CC(=O)O3)[nH]c2-c2cccc(C)c2)c1.Cc1cccc(-c2nc(SC[C@H]3C[C@](C)(O)CC(=O)O3)[nH]c2-c2cccc(C)c2)c1`, the inhibition [2] was 94%, the pIC50 [3] was 7.19 and the Change [4] was -64%.

Compound `C[C@@]1(O)CC(=O)OC(CSc2nc(-c3ccccc3)c[nH]2)C1` (some centres undefined) has an inhibition [1] of 0%.

`O=C1CCC(CSc2nc(-c3ccccc3)c(-c3ccccc3)[nH]2)N1` (centres undefined) was tested, and the inhibition [2] was 87% and the pIC50 [3] was 6.44.

In the case of `CCOC(CSc1nc(-c2ccco2)c(-c2ccco2)[nH]1)OCC`, the inhibition [2] was 34%.

`C[C@@]1(O)CC(=O)O[C@@H](CSc2nc(-c3ccccc3)c(-c3ccccc3)s2)C1.C[C@]1(O)CC(=O)O[C@@H](CSc2nc(-c3ccccc3)c(-c3ccccc3)s2)C1` was tested, and the inhibition [1] was 4%.

`c1ccc(CSc2nc(-c3ccccc3)c(-c3ccccc3)[nH]2)cc1` showed an inhibition [2] of 90% and a pIC50 [3] of 6.54.

In the case of `O=C(O)CCCCCSc1nc(-c2ccccc2Cl)c(-c2ccccc2Cl)[nH]1`, the inhibition [1] was 20%.

In the case of `O=C1CCCC(CSc2nc(-c3ccccc3)c(-c3ccccc3)[nH]2)O1` (centres undefined), the inhibition [1] was 95%, the pIC50 [3] was 6.13 and the Change [4] was 16%.

Work on `C[C@@]1(O)CC(=O)OC(CSc2nc(-c3cccc(Cl)c3)c(-c3cccc(Cl)c3)[nH]2)C1` (some centres undefined) yielded an inhibition [2] of 93% and a pIC50 [3] of 6.96.

`CCOC(=O)CC(C)(O)CC(O)CSc1nc(-c2ccccc2)c(-c2ccccc2)[nH]1` (centres undefined) showed an inhibition [2] of 91% and a pIC50 [3] of 6.55.

Compound `CC1=CC(=O)OC(CSc2nc(-c3ccccc3Cl)c(-c3ccccc3Cl)[nH]2)C1` (centres undefined) has an inhibition [1] of 95% and a pIC50 [3] of 5.77.

In the case of `COc1ccccc1-c1nc(SC[C@H]2C[C@@](C)(O)CC(=O)O2)[nH]c1-c1ccccc1OC.COc1ccccc1-c1nc(SC[C@H]2C[C@](C)(O)CC(=O)O2)[nH]c1-c1ccccc1OC`, the inhibition [2] was 29%.

Work on `C[C@]1(O)CC(=O)OC(CSc2nc(-c3ccccc3)n(-c3ccccc3)n2)C1` (some centres undefined) yielded an inhibition [2] of 12%.

In the case of `COc1ccc(-c2nc(S)[nH]c2-c2ccc(OC)cc2)cc1`, the inhibition [1] was 42%.

Work on `CC(C)c1ccc(-c2nc(SC[C@H]3C[C@@](C)(O)CC(=O)O3)[nH]c2-c2ccc(C(C)C)cc2)cc1.CC(C)c1ccc(-c2nc(SC[C@H]3C[C@](C)(O)CC(=O)O3)[nH]c2-c2ccc(C(C)C)cc2)cc1` yielded an inhibition [2] of 90% and a pIC50 [3] of 6.64.

In the case of `C[C@@]1(O)CC(=O)O[C@@H](CSc2nc(-c3ccccc3)c(-c3ccccc3)n2-c2ccccc2)C1.C[C@]1(O)CC(=O)O[C@@H](CSc2nc(-c3ccccc3)c(-c3ccccc3)n2-c2ccccc2)C1`, the inhibition [1] was 32%.

Work on `Sc1nc(-c2ccccc2Cl)c(-c2ccccc2Cl)[nH]1` yielded an inhibition [1] of 27%.

Work on `O=C(O)CCC(O)CSc1nc(-c2ccccc2)c(-c2ccccc2)[nH]1` (centres undefined) yielded an inhibition [1] of 76%.

Compound `CO[C@@H]1C[C@@](C)(O)C[C@H](CSc2nc(-c3ccccc3)c(-c3ccccc3)[nH]2)O1` has an inhibition [2] of 93% and a pIC50 [3] of 7.09.

Work on `CC(O)(CC(=O)OC(C)(C)C)CC(O)CSc1nc2c3ccccc3c3ccccc3c2[nH]1` (centres undefined) yielded an inhibition [2] of 41%.

Work on `COc1ccccc1-c1nc(S)[nH]c1-c1ccccc1OC` yielded an inhibition [2] of 0%.

Compound `CC1=CC(=O)OC(CSc2nc(-c3ccc(Cl)cc3)c(-c3ccc(Cl)cc3)[nH]2)C1` (centres undefined) has an inhibition [2] of 77%.

Compound `COC(CSc1nc(-c2ccccc2)c(-c2ccccc2)[nH]1)OC` has an inhibition [1] of 99% and a pIC50 [3] of 6.24.

`COc1ccc(-c2nc(SCC3C[C@@](C)(O)CC(=O)O3)[nH]c2-c2ccc(OC)cc2)cc1` (some centres undefined) gave an inhibition [1] of 96% and a pIC50 [3] of 6.47.

For `Clc1cccc(-c2[nH]c(SCC3CCCCO3)nc2-c2ccccc2)c1` (centres undefined), the inhibition [2] was 90% and the pIC50 [3] was 6.25.

Work on `Clc1ccccc1-c1[nH]c(SCC2CCCCO2)nc1-c1ccccc1` (centres undefined) yielded an inhibition [2] of 76%.

For `C[C@@]1(O)CC(=O)OC(CSc2nc(-c3ccccc3)c(-c3ccccc3)[nH]2)C1` (some centres undefined), the inhibition [1] was 98%, the pIC50 [3] was 6.77 and the Change [4] was -105%.

With `CC(C)(C)c1ccc(-c2nc(SC[C@H]3C[C@@](C)(O)CC(=O)O3)[nH]c2-c2ccc(C(C)(C)C)cc2)cc1.CC(C)(C)c1ccc(-c2nc(SC[C@H]3C[C@](C)(O)CC(=O)O3)[nH]c2-c2ccc(C(C)(C)C)cc2)cc1` the inhibition [2] was 32%.

`CO[C@H]1C[C@H](O)C[C@@H](CSc2nc(-c3ccccc3)c(-c3ccccc3)[nH]2)O1` gave an inhibition [2] of 92% and a pIC50 [3] of 7.05.

Work on `COc1ccc(-c2nc(SCC3C[C@](C)(O)CC(=O)O3)[nH]c2-c2ccc(OC)cc2)cc1` (some centres undefined) yielded an inhibition [1] of 87% and a pIC50 [3] of 6.38.

In the case of `CO[C@H]1O[C@H](CSc2nc(-c3ccccc3)c(-c3ccccc3)[nH]2)[C@@H](O)[C@H](O)[C@@H]1O`, the inhibition [2] was 52%.

Work on `CC1=CC(=O)OC(CSc2nc(-c3ccc(F)cc3)c(-c3ccc(F)cc3)[nH]2)C1` (centres undefined) yielded an inhibition [1] of 96% and a pIC50 [3] of 6.21.

Work on `C[C@@]1(O)CC(=O)OC(CSc2nc(-c3ccc(Cl)cc3)c(-c3ccc(Cl)cc3)[nH]2)C1` (some centres undefined) yielded an inhibition [1] of 98%, a pIC50 [3] of 6.74 and a Change [4] of -11%.

In the case of `CO[C@H]1C[C@@](C)(O)C[C@H](CSc2nc(-c3ccccc3)c(-c3ccccc3)[nH]2)O1`, the inhibition [2] was 89% and the pIC50 [3] was 6.55.

`C[C@@]1(O)CC(=O)OC(CSc2nc(-c3ccccc3Cl)c(-c3ccccc3Cl)[nH]2)C1` (some centres undefined) showed an inhibition [1] of 99% and a pIC50 [3] of 6.85.

For `Cn1c(SC[C@H]2C[C@@](C)(O)CC(=O)O2)nc(-c2ccccc2)c1-c1ccccc1.Cn1c(SC[C@H]2C[C@](C)(O)CC(=O)O2)nc(-c2ccccc2)c1-c1ccccc1`, the inhibition [1] was 90% and the pIC50 [3] was 5.59.

For `C[C@]1(O)CC(=O)OC(CSc2nc(-c3ccccc3)c(-c3ccccc3)[nH]2)C1` (some centres undefined), the inhibition [1] was 98%, the pIC50 [3] was 6.85 and the Change [4] was -35%.

`O=C1CC(O)CC(CSc2nc(-c3ccccc3)c(-c3ccccc3)[nH]2)O1` (centres undefined) gave an inhibition [2] of 89% and a pIC50 [3] of 6.04.

`Clc1ccc(-c2[nH]c(SCC3CCCCO3)nc2-c2ccccc2)cc1` (centres undefined) gave an inhibition [2] of 87%.

`c1ccc(-c2nc(SCCC3OCCCO3)[nH]c2-c2ccccc2)cc1` was tested, and the inhibition [2] was 80% and the pIC50 [3] was 6.14.

Compound `C[C@@]1(O)CC(O)O[C@@H](CSc2nc(-c3ccccc3)c(-c3ccccc3)[nH]2)C1` (some centres undefined) has an inhibition [2] of 94% and a pIC50 [3] of 6.80.

`COc1cccc(-c2nc(SCC3C[C@](C)(O)CC(=O)O3)[nH]c2-c2cccc(OC)c2)c1` (some centres undefined) was tested, and the inhibition [1] was 97% and the pIC50 [3] was 6.24.

Work on `O=C1CCCC(CSc2nc(-c3ccccc3)c(-c3ccccc3)[nH]2)N1` (centres undefined) yielded an inhibition [2] of 86% and a pIC50 [3] of 6.21.

For `CC1=CC(=O)OC(CSc2nc(-c3ccc(C)cc3)c(-c3ccc(C)cc3)[nH]2)C1` (centres undefined), the inhibition [1] was 97% and the pIC50 [3] was 6.55.

In the case of `C[C@@]1(O)CC(=O)O[C@@H](CS(=O)(=O)c2nc(-c3ccccc3)c(-c3ccccc3)[nH]2)C1`, the inhibition [1] was 23%.

`O=C1CCC(CSc2nc(-c3ccccc3)c(-c3ccccc3)[nH]2)O1` (centres undefined) showed an inhibition [1] of 78%.

For `CCOC(CSc1nc(-c2ccccc2)c(-c2ccccc2)[nH]1)OCC`, the inhibition [1] was 99%, the pIC50 [3] was 6.60 and the Change [4] was -37%.

`c1ccc(-c2nc(SCC3OCCCO3)[nH]c2-c2ccccc2)cc1` showed an inhibition [1] of 97%, a pIC50 [3] of 6.74 and a Change [4] of -10%.

In the case of `CCSc1nc(-c2ccccc2)c(-c2ccccc2)[nH]1`, the inhibition [1] was 99% and the pIC50 [3] was 6.11.

`C[C@@]1(O)CC(=O)O[C@@H](CSc2nc(-c3ccccc3)c(-c3ccccc3)o2)C1.C[C@]1(O)CC(=O)O[C@@H](CSc2nc(-c3ccccc3)c(-c3ccccc3)o2)C1` gave an inhibition [1] of 13%.

For `CC1=CC(=O)OC(CSc2nc(-c3cccc(Cl)c3)c(-c3cccc(Cl)c3)[nH]2)C1` (centres undefined), the inhibition [1] was 98% and the pIC50 [3] was 6.36.

For `CC1=CC(=O)OC(CSc2nc(-c3ccccc3)c(-c3ccccc3)[nH]2)C1` (centres undefined), the inhibition [1] was 98%, the pIC50 [3] was 6.70 and the Change [4] was 27%.

`C[C@@]1(O)CC(=O)O[C@@H](CSc2nc(-c3ccc(C(F)(F)F)cc3)c(-c3ccc(C(F)(F)F)cc3)[nH]2)C1.C[C@]1(O)CC(=O)O[C@@H](CSc2nc(-c3ccc(C(F)(F)F)cc3)c(-c3ccc(C(F)(F)F)cc3)[nH]2)C1` showed an inhibition [1] of 95% and a pIC50 [3] of 6.00.

`C[C@@]1(O)CC(=O)OC(CSc2nc(-c3ccc(F)cc3)c(-c3ccc(F)cc3)[nH]2)C1` (some centres undefined) was tested, and the inhibition [1] was 97% and the pIC50 [3] was 6.10.

`Cc1ccc(-c2nc(SC[C@H]3C[C@@](C)(O)CC(=O)O3)[nH]c2-c2ccc(C)cc2)cc1.Cc1ccc(-c2nc(SC[C@H]3C[C@](C)(O)CC(=O)O3)[nH]c2-c2ccc(C)cc2)cc1` was tested, and the inhibition [1] was 99% and the pIC50 [3] was 6.77.

For `CC(O)(CC(=O)OC(C)(C)C)CC(O)CSc1nc(-c2ccc(Cl)cc2)c(-c2ccc(Cl)cc2)[nH]1` (centres undefined), the inhibition [1] was 97%, the pIC50 [3] was 6.60 and the Change [4] was -53%.

`CC(O)(CC(=O)[O-])CC(O)CSc1nc(-c2ccccc2)c(-c2ccccc2)[nH]1.[Na+]` (centres undefined) gave an inhibition [1] of 66% and a Change [4] of -33%.

From ChEMBL document CHEMBL1125365, “Acyl-CoA:cholesterol O-acyl transferase (ACAT) inhibitors. 1. 2-(Alkylthio)-4,5-diphenyl-1H-imidazoles as potent inhibitors of ACAT” (J Med Chem, 1992)
